An excerpt weighted towards active compounds, which were near 3.6% of everything screened.
PERK inhibitor: inhibitors of human PERK kinase; Q9NZJ5; CHO PERK-DD fusion, SEAP luminescence translation reporter; inhibition, % at 5.6 µM; hit rate 0.17% among 220,000;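 active = inhibition above the mean inhibition of all tested compounds plus 3 SD, set separately per screening campaign, cut at about 2.9% in these data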;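 note: PERK kinase domain activated by AP20187 dimerizer at 100 nM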
Target sequence (Q9NZJ5 whole entry, looked up, the tested form may be a part): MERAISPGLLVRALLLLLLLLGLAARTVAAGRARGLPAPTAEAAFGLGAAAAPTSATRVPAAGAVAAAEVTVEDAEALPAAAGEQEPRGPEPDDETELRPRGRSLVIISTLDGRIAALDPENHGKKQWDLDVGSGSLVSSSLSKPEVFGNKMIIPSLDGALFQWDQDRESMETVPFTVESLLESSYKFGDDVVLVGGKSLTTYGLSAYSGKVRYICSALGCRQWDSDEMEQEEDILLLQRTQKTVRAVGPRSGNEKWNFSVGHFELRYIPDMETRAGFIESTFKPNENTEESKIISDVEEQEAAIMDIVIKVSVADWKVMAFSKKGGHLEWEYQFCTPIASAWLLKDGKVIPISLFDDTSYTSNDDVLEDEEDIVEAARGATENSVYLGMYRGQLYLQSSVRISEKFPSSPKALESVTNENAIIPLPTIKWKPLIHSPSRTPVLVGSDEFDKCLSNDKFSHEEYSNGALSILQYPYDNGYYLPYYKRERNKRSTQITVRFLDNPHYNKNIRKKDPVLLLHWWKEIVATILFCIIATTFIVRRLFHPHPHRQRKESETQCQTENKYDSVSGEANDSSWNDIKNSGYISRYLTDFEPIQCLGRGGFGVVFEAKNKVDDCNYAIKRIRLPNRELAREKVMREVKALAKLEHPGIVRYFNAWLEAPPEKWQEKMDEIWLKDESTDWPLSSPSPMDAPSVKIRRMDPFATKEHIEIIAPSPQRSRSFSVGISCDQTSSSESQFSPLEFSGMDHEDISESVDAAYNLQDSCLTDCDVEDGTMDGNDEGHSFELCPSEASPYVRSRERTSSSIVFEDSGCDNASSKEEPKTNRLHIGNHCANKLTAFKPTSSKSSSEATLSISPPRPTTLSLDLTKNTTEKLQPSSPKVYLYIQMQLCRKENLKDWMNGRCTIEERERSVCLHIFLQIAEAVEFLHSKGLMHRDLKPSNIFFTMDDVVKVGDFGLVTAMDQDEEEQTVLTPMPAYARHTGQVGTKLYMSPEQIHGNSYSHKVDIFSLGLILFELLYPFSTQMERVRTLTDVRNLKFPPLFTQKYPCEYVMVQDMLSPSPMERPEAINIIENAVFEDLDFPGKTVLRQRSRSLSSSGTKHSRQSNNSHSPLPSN
AHR activator: human AHR activation. activation, % at 5 µM. AHR-responsive luciferase reporter cells, luminescence. P35869. AID 2796. hit rate 2.5% among 320,000; in the data active = activation above about 47%
Hsp70 activator: transcriptional activators of Hsp70. HeLa Hsp70 promoter luciferase reporter, luminescence; scaled: vehicle 0, proteasome-inhibitor control 100%. activation, % at 10 µM. hit rate 0.04% among 200,000;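 active = activation above the mean across all tested compounds plus 3 SD, cutoff set per campaign, cut at about 5.5% in these data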
STAT3 activator: activators of IL-6 induced STAT3 signaling | AID 871 | hit rate 0.91% among 190,000 | U3A cells, IL-6 STAT3-luciferase reporter, luminescence; 100% = signal with IL-6 EC80 alone | activation (% of control), % at 5.6 µM;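 active = activation above the screen-wide mean of compound activation plus 3 SD, cut at about 130% in these data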
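Detection: reporter luminescence signal / Assay system: STAT1-lacking human U3A cells, STAT3 luciferase reporter / Incubation: compound pre-incubation 1 h before IL-6, then 6 h stimulation at 37 °C / Control set: IL-6-only high control / Read-out: % activation relative to IL-6 control / Probe or stimulus: Interleukin-6, 33 ng/mL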
PolyA inhibitor: yeast polyadenylation inhibition | S. cerevisiae SKY197-pL101 polyadenylation reporter, beta-gal luminescence; efflux-impaired pdr1/pdr3 knockout yeast; score 100 = 6 SD above DMSO | activity score, % at 12 µM | hit rate 0.02% among 300,000;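 active = lowest replicate activity score at least 50, where 100 means six control SD above control mean; inconclusive = lowest score under 50 but half or more replicates reach 50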;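 note: yeast exposed to compound for 9 h at 30 °C; higher score means more reporter readthrough which indicates perturbed polyadenylation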
HSF1 inhib: HSF1 inhibition; NIH3T3-HGL HSE-luciferase, MG132-induced, luminescence 8 h; hits give low values; hit rate 0.77% among 300,000; activity change, negative = inhibition, % at 7.5 µM (by protocol);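 active = more than half of replicate wells show activity change below -50%, luminescence cut by over half; inconclusive = some wells, but at most half, below -50%; inactive = no replicate well below -50%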;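 note: luciferase reports HSF-1 transcriptional activity via heat shock element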
Large screens that a line does not name were inactive.

CCOc1ccc(N(C)S(=O)(=O)c2ccc3[nH]cc(C(=O)NCCCOC)c(=O)c3c2)cc1	AHR activator 48 (no result: PERK inhibitor, Hsp70 activator, STAT3 activator)
CN(C(=O)c1cccc(Cl)c1)C1CCCN(Cc2ccccc2F)C1 (configuration not stated)	none (no result: PERK inhibitor, Hsp70 activator, STAT3 activator)
CC(C)CC(=O)Nc1nnc(SCC(=O)NCC2CCCO2)s1 (configuration not stated)	none (no result: PERK inhibitor, Hsp70 activator, STAT3 activator)
O=C(c1ccccc1)N1CCc2ccccc21	none
O=C1[C@@H]2Cc3c([nH]c4ccccc34)[C@@H](c3ccccc3)N2C(=O)[C@@H]2Cc3c([nH]c4ccccc34)[C@@H](c3ccccc3)N12	STAT3 activator 137 (no result: AHR activator, PolyA inhibitor, HSF1 inhib)
O=C(Nc1ncc2c(n1)-c1ccccc1OC2)c1ccc(F)cc1	AHR activator 55
Cc1ccc(/C=C(/C#N)c2nc(CCN3C(=O)c4ccccc4C3=O)cs2)cc1	HSF1 inhib -53.2
CCCCC(=O)Nc1ccc(NC(=O)c2ccc(C)c([N+](=O)[O-])c2)cc1OC	AHR activator 72
CC(C)N1CCN(Cc2ccc(OC3CCCC3)cc2)CC1CCO (configuration not stated)	none (no result: PERK inhibitor, Hsp70 activator, STAT3 activator)
Cc1ccc(NCc2nnc(SCC(=O)Nc3cc(C)on3)n2C)cc1	none
CCOC(=O)C[C@H]1c2cc(F)ccc2S(=O)(=O)N1c1cccc(OC)c1	none (no result: PERK inhibitor, Hsp70 activator, STAT3 activator)
C(=N\Nc1ccc(-n2ccnc2)nn1)/c1ccccc1	none
O=C(COc1ccccc1)Nc1c2c(nn1-c1ccccc1)CS(=O)C2 (configuration not stated)	AHR activator 56 (no result: PERK inhibitor, Hsp70 activator, STAT3 activator)
COCCN(C(=O)CSc1nnc(-c2cccc(F)c2)n1N)c1c(N)n(CC(C)C)c(=O)[nH]c1=O	none (no result: PERK inhibitor, Hsp70 activator, STAT3 activator)
CS(=O)(=O)c1cccc(-c2csc(N3CCC(C(N)=O)CC3)n2)c1	none (no result: PERK inhibitor, Hsp70 activator, STAT3 activator, PolyA inhibitor, HSF1 inhib)
CCOc1ccc(C(=O)Nc2nnc(C)s2)cc1OCC	AHR activator 49.6
O=C(Nc1ccc(S(=O)(=O)NCC2CCCO2)cc1)c1cnccn1 (configuration not stated)	none
COc1ccccc1C(=O)Nc1ccccc1SC(=O)c1ccccc1OC	AHR activator 53 (no result: PERK inhibitor, Hsp70 activator, STAT3 activator)
CCCN(CCC)C(=O)CSc1nc2ccsc2c(=O)n1NC(=O)c1ccccc1	HSF1 inhib -57.4
O=C(CN1CCN(C(=O)c2ccccc2F)CC1)Nc1ccc(Br)cc1	AHR activator 56
CC(C)CCNC(=O)CCC(=O)NNc1nc2ccccc2c2nc(-c3ccccc3)nn12	none
Cc1nc2ccc(NC(=O)c3ccc(Cl)c(NC(=O)c4cccs4)c3)cc2s1	none
Cc1ccc(NCC(=O)N=Nc2c(O)[nH]c3ccc([N+](=O)[O-])cc23)cc1	AHR activator 125 (no result: Hsp70 activator, STAT3 activator, HSF1 inhib)
Clc1ccccc1-c1nc(N/N=C/c2cccnc2)c2ccccc2n1	AHR activator 67
CC1=NN(C(N)=S)C(=O)C1N=Nc1cccc(C(=O)O)c1 (configuration not stated)	none (no result: PERK inhibitor, AHR activator, Hsp70 activator, STAT3 activator)
CN(Cc1ccc(Cl)cc1)C(=O)CNC(=O)C12CC3CC(CC(C3)C1)C2	none (no result: PERK inhibitor, Hsp70 activator, STAT3 activator, PolyA inhibitor, HSF1 inhib)
Cn1cnc2cc(NCc3ccc(Cl)cc3)ccc21	AHR activator 56 (no result: PERK inhibitor, Hsp70 activator, STAT3 activator)
COc1ccc(-c2cc(C(=O)NC3=NCCS3)c3ccccc3n2)cc1OC	AHR activator 67
CN(CC(=O)Nc1ccc(F)cc1)C(=O)Cn1nnc(-c2ccccc2)n1	none (no result: PERK inhibitor, Hsp70 activator, STAT3 activator)
CCOc1ccc(-c2c(C(=O)N/N=C/c3cccc(Br)c3)nnn2-c2nonc2N)cc1	none (no result: PERK inhibitor, Hsp70 activator, STAT3 activator)
O=C(Nc1ccc2c(c1)OCCO2)c1ccc(Br)c(S(=O)(=O)N2CCOCC2)c1	none (no result: AHR activator, PolyA inhibitor, HSF1 inhib)
O=C1CC(Sc2nnc(-c3ccccc3O)o2)C(=O)N1c1ccccc1 (configuration not stated)	none
CC(=O)Nc1ccc(NC(=O)C(F)(F)F)cc1	none
CCCNC(=O)c1c[nH]c2ccc(S(=O)(=O)N(C)c3ccc(OCC)cc3)cc2c1=O	AHR activator 54
CCN1C(=O)[C@H]2[C@@H](c3ccc(Cl)cc3)N3C(=O)CN(CCOC)C(=O)[C@@]3(Cc3ccccc3)[C@H]2C1=O	none (no result: PERK inhibitor, Hsp70 activator, STAT3 activator)
C=C(C)C(=O)Nc1cccc(C2=NOC3(C2)C[C@H](C(N)=O)N(C(=O)c2ccccc2C(=O)c2ccccc2)C3)c1 (some centres not stated)	none (no result: PERK inhibitor, Hsp70 activator, STAT3 activator)
COc1ccc(NC(=O)Cc2nnc(SCC(=O)Nc3ccccc3)n2C)cc1	none (no result: PERK inhibitor, Hsp70 activator, STAT3 activator)
Cc1cccn2c(=O)c(C=NCc3ccco3)c(Nc3ccc(SC(F)F)cc3)nc12	AHR activator 49
CCCNC(=O)COc1ccc2c(=O)c(Oc3ccccc3F)coc2c1	HSF1 inhib -70
CCOc1ccc(CCNC(=O)c2ccc(OCc3c(C)noc3C)cc2)cc1OCC	none (no result: PERK inhibitor, Hsp70 activator, STAT3 activator)
O=C(Nc1cccc2ccccc12)c1cccc(F)c1	none (no result: PERK inhibitor, AHR activator, Hsp70 activator, STAT3 activator)
N#Cc1ccccc1OCC(=O)OCC(=O)NC1CCCC1	none (no result: PERK inhibitor, Hsp70 activator, STAT3 activator, PolyA inhibitor, HSF1 inhib)
O=C(NCc1cccnc1)c1ccc(-c2cc(Cl)ccc2Cl)o1	AHR activator 76.0
COc1ccccc1OCC(=O)N/N=C/c1cccc2cccnc12	none (no result: PERK inhibitor, Hsp70 activator, STAT3 activator)
O=C(Nc1ccc(Br)cc1F)c1sccc1-n1cccc1	AHR activator 103
COc1ccccc1N=C1NC(=O)/C(=C/c2ccc(N(C)C)cc2)S1	AHR activator 65 (no result: PERK inhibitor, Hsp70 activator, STAT3 activator)
O=C(CSc1nc2[nH]ncc2c(=O)[nH]1)NCCc1ccccc1	AHR activator 78
COc1cc(O)oc1C=Nc1ccc(Cl)cc1	none
COC(=O)[C@]1(C)N[C@H](CN(C)C(=O)c2ccc(C)cc2)[C@@H]2C(=O)N(C)C(=O)[C@@H]21	none (no result: PERK inhibitor, Hsp70 activator, STAT3 activator, PolyA inhibitor, HSF1 inhib)
CCN(CC)c1ccc(/C=N/NC(=O)C(O)c2ccccc2)cc1 (configuration not stated)	none
Cc1ccc(N=Nc2c(N)nn3c(N)c(C#N)c(C)nc23)cc1	AHR activator 75
O=C(OCC(=O)N1CCc2ccccc2C1)c1ccc(F)cc1Cl	none (no result: PERK inhibitor, Hsp70 activator, STAT3 activator, PolyA inhibitor, HSF1 inhib)
C/C(=N\Nc1nc2ccccc2s1)c1ccc(Br)s1	AHR activator 54
CCN(C(=O)COC(=O)CNS(=O)(=O)c1ccccc1)c1ccccc1	none
CN(CC(=O)Nc1cccc(F)c1)C(=O)CCc1nc2ccccc2c(=O)[nH]1	PolyA inhibitor inconclusive (no result: PERK inhibitor, Hsp70 activator, STAT3 activator)
Cc1ccccc1S(=O)(=O)Cc1ccc(C(=O)NC2CC2)o1	none (no result: PERK inhibitor, Hsp70 activator, STAT3 activator)
CC(C)CCNC(=O)CSc1nc2ccsc2c(=O)n1NC(=O)c1ccccc1	none
O=c1nc(SCc2cccc(C(F)(F)F)c2)nc2ccccn12	none
Cc1cccc2cc3c(N)c(C#N)sc3nc12	HSF1 inhib -54
COc1ccccc1CC(=O)c1ccc(OCc2ccccc2)cc1	AHR activator 48, PolyA inhibitor inconclusive (no result: PERK inhibitor, Hsp70 activator, STAT3 activator)
CCN1CCN(S(=O)(=O)Cc2ccccc2Cl)CC1	none (no result: PERK inhibitor, Hsp70 activator, STAT3 activator)
CCc1cc(=O)oc2cc(C)cc(OCC(=O)NCc3cccnc3)c12	AHR activator 49 (no result: PERK inhibitor, Hsp70 activator, STAT3 activator)
COc1cc(O)oc1C=Nc1ccc(C(=O)O)cc1	HSF1 inhib -62
CCCc1ccc(OCc2ccc(C(=O)NN)o2)c(OC)c1	AHR activator 55.6 (no result: PERK inhibitor, Hsp70 activator, STAT3 activator)

Screening data: PubChem, several laboratories
